Measurements reported in ChEMBL document CHEMBL2016487, “Pyrazolopyrimidines as dual Akt/p70S6K inhibitors” (Bioorg Med Chem Lett, 2012).

Assays:
[1] = target: T1, Ribosomal protein S6 kinase beta-1 (Homo sapiens, UniProt P23443); assay: Inhibition of p70S6K after 3 hrs by luciferase based chemiluminescence assay
[2] = target: T2, RAC-alpha serine/threonine-protein kinase (Homo sapiens, UniProt P31749); assay: Inhibition of AKT1 after 3 hrs by luciferase based chemiluminescence assay
[3] = target: T1, Ribosomal protein S6 kinase beta-1; assay: Inhibition of p70S6K-mediated ribosomal protein S6 phosphorylation in human A549 cells after 3 hrs by chemiluminescence assay; type: cell-based
How it was run: (§1)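 A549 or PC-3 cells seeded at 7.5 × 10³ cells/well in DMEM with heat-inactivated 10% FBS, 1% penicillin–streptomycin, 1% non-essential amino acids, grown 48 h at 37 °C, 5% CO₂. Treated 3 h with compound at 1.2–300 nM, triplicate, 0.2% DMSO final. Fixed in 4% formaldehyde, blocked, probed with anti-phospho-S6 (Ser240/244) and anti-total-S6 overnight at 4 °C, chemiluminescent read-out.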

[4] = target: T1, Ribosomal protein S6 kinase beta-1; assay: Inhibition of p70S6K-mediated ribosomal protein S6 phosphorylation in human PC3 cells after 3 hrs by chemiluminescence assay; type: cell-based, PC-3; how it was run: as §1
[5] = Clearance in rat at 2.5 mg/kg; type: ADME, organism-based; set-up: dose 2.5 mg/kg; details: in vivo
[6] = Clearance in dog at 3 mg/kg; type: ADME, organism-based, Canis lupus familiaris; set-up: dose 3 mg/kg; details: in vivo
[7] = Clearance in monkey at 3 mg/kg; type: ADME, organism-based, Macaca mulatta; set-up: dose 3 mg/kg; details: rhesus monkey, in vivo
[8] = Volume of distribution in rat at 2.5 mg/kg; type: ADME, organism-based; set-up: dose 2.5 mg/kg; details: in vivo
[9] = Volume of distribution in dog at 3 mg/kg; type: ADME, organism-based, Canis lupus familiaris; set-up: dose 3 mg/kg; details: in vivo
[10] = Volume of distribution in monkey at 3 mg/kg; type: ADME, organism-based, Macaca mulatta; set-up: dose 3 mg/kg; details: rhesus monkey, in vivo
[11] = Half life in rat at 2.5 mg/kg, iv; type: ADME, organism-based; set-up: dose 2.5 mg/kg, route intravenous; details: in vivo
[12] = Half life in dog at 3 mg/kg, iv; type: ADME, organism-based, Canis lupus familiaris; set-up: dose 3 mg/kg, route intravenous; details: in vivo
[13] = Half life in monkey at 3 mg/kg, iv; type: ADME, organism-based, Macaca mulatta; set-up: dose 3 mg/kg, route intravenous; details: rhesus monkey, in vivo
[14] = Half life in rat at 2.5 mg/kg, po; type: ADME, organism-based; set-up: dose 2.5 mg/kg, route oral; details: in vivo
[15] = Half life in dog at 3 mg/kg, po; type: ADME, organism-based, Canis lupus familiaris; set-up: dose 3 mg/kg, route oral; details: in vivo
[16] = Half life in monkey at 3 mg/kg, po; type: ADME, organism-based, Macaca mulatta; set-up: dose 3 mg/kg, route oral; details: rhesus monkey, in vivo
[17] = Oral bioavailability in rat at 2.5 mg/kg; type: ADME, organism-based; details: in vivo
[18] = Oral bioavailability in dog at 3 mg/kg; type: ADME, organism-based, Canis lupus familiaris; details: in vivo
[19] = Oral bioavailability in monkey at 3 mg/kg; type: ADME, organism-based, Macaca mulatta; details: rhesus monkey, in vivo
[20] = Cmax in rat at 2.5 mg/kg, iv; type: ADME, organism-based; set-up: dose 2.5 mg/kg, route intravenous; details: in vivo
[21] = Cmax in dog at 3 mg/kg, iv; type: ADME, organism-based, Canis lupus familiaris; set-up: dose 3 mg/kg, route intravenous; details: in vivo
[22] = Cmax in monkey at 3 mg/kg, iv; type: ADME, organism-based, Macaca mulatta; set-up: dose 3 mg/kg, route intravenous; details: rhesus monkey, in vivo
[23] = Cmax in rat at 2.5 mg/kg, po; type: ADME, organism-based; set-up: dose 2.5 mg/kg, route oral; details: in vivo
[24] = Cmax in dog at 3 mg/kg, po; type: ADME, organism-based, Canis lupus familiaris; set-up: dose 3 mg/kg, route oral; details: in vivo
[25] = Cmax in monkey at 3 mg/kg, po; type: ADME, organism-based, Macaca mulatta; set-up: dose 3 mg/kg, route oral; details: rhesus monkey, in vivo
[26] = system: Rattus norvegicus; assay: Dose normalized AUC in rat at 2.5 mg/kg, iv; type: ADME, organism-based; set-up: dose 2.5 mg/kg, route intravenous; details: in vivo
[27] = system: Canis familiaris; assay: Dose normalized AUC in dog at 3 mg/kg, iv; type: ADME, organism-based, Canis lupus familiaris; set-up: dose 3 mg/kg, route intravenous; details: in vivo
[28] = system: Rhesus monkey; assay: Dose normalized AUC in monkey at 3 mg/kg, iv; type: ADME, organism-based, Macaca mulatta; set-up: dose 3 mg/kg, route intravenous; details: in vivo
[29] = system: Rattus norvegicus; assay: Dose normalized AUC in rat at 2.5 mg/kg, po; type: ADME, organism-based; set-up: dose 2.5 mg/kg, route oral; details: in vivo
[30] = system: Canis familiaris; assay: Dose normalized AUC in dog at 3 mg/kg, po; type: ADME, organism-based, Canis lupus familiaris; set-up: dose 3 mg/kg, route oral; details: in vivo
[31] = system: Rhesus monkey; assay: Dose normalized AUC in monkey at 3 mg/kg, po; type: ADME, organism-based, Macaca mulatta; set-up: dose 3 mg/kg, route oral; details: in vivo
[32] = Plasma concentration in mouse at 100 mg/kg after 1 hr; type: ADME, organism-based; set-up: dose 100 mg/kg
How it was run: (§2)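 Mouse plasma levels measured 1 and 4 h after a 100 mg/kg dose.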

[33] = Plasma concentration in mouse at 100 mg/kg after 4 hrs; type: ADME, organism-based; set-up: dose 100 mg/kg; how it was run: as §2
[34] = system: PC-3; assay: Inhibition of PRAS40 phosphorylation in human PC3 cells xenografted model at 100 mg/kg bid; type: functional
How it was run: (§3)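 PC-3 prostate carcinoma model; compound given at 100 mg/kg bid, five doses in total before phospho-S6, phospho-GSK3β and phospho-PRAS40 levels were measured.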

[35] = system: PC-3; assay: Inhibition of ribosomal protein S6 phosphorylation in human PC3 cells xenografted model at 100 mg/kg bid; type: functional; how it was run: as §3
[36] = system: PC-3; assay: Inhibition of GSK3beta phosphorylation in human PC3 cells xenografted model at 100 mg/kg bid; type: functional; how it was run: as §3
[37] = system: PC-3; assay: Anticancer activity against human PC3 prostate tumor cell xenografted model at 50 mg/kg, po qd for 15 days; type: functional; details: PC-3, 360 h, read-out: TGI
How it was run: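 PC-3 xenograft efficacy study; oral dosing at 50 mg/kg qd for 15 days, tumor growth inhibition determined.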

[38] = system: A549; assay: Anticancer activity against human A549 cell xenografted model at 50 mg/kg, po qd for 2 days every 4 days; type: functional; details: read-out: TGI
[39] = system: A549; assay: Anticancer activity against human A549 cell xenografted model at 100 mg/kg, po qd for 2 days every 4 days; type: functional; details: read-out: TGI
How it was run: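 A549 xenograft; oral dosing at 50 mg/kg qd, or 100 mg/kg qd for two days every 4 days; tumor growth inhibition determined.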

[40] = target: T2, RAC-alpha serine/threonine-protein kinase; assay: Inhibition of AKT1-mediated GSK3beta phosphorylation in human PC3 cells after 3 hrs by chemiluminescence assay; type: cell-based, PC-3
How it was run: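 PC-3 cells seeded at 7.5 × 10³ cells/well, grown 24 h, then serum-starved 24 h. Compound treatment 3 h in triplicate (0.2% DMSO final), followed by 100 ng/ml IGF1 for 30 min. Fixed and processed as a cell ELISA using anti-phospho-GSK3β (S9) and anti-total-GSK3β antibodies, chemiluminescent read-out.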

T1 sequence (P23443 whole entry): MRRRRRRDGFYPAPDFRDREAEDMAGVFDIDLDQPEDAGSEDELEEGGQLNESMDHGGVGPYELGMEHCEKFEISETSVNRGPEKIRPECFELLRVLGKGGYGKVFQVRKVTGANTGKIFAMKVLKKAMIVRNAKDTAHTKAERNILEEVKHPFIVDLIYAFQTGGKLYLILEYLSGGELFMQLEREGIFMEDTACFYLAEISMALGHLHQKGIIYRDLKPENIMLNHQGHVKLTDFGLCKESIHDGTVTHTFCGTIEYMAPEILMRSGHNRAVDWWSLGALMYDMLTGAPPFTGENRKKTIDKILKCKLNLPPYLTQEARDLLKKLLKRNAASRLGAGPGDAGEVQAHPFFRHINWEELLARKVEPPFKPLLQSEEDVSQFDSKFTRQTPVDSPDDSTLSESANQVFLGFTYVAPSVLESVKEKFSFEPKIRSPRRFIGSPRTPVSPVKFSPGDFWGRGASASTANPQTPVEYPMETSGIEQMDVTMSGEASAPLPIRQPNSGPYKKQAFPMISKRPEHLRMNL
T2 sequence (P31749 whole entry): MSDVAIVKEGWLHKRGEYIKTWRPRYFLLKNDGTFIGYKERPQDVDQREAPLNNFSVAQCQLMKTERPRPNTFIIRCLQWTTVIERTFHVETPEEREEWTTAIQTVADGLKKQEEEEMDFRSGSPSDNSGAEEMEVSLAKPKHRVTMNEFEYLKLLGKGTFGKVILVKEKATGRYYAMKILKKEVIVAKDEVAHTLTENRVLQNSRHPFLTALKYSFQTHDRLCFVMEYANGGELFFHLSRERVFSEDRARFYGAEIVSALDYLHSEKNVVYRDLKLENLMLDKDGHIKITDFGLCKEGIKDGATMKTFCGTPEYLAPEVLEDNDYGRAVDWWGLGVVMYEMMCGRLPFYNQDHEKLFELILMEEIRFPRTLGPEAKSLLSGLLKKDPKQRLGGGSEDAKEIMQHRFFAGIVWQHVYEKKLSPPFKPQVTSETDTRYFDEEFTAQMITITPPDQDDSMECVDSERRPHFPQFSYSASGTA

Cc1c(NCCN2CCCC2)cc(C(=O)CCC(F)(F)F)cc1N1CCN(c2ncnc3[nH]nc(Br)c23)CC1 [XL-418]
IC50 [1]: 2 nM | IC50 [2]: 1 nM | IC50 [3]: 30 nM | IC50 [4]: 55 nM | clearance [5]: 45.4 mL/min/kg | clearance [6]: 26 mL/min/kg | clearance [7]: 20.5 mL/min/kg | Vd [8]: 12.9 L/kg | Vd [9]: 17 L/kg | Vd [10]: 6.9 L/kg | half-life [11]: 3.5 h | half-life [12]: 7.5 h | half-life [13]: 6.1 h | half-life [14]: 7.9 h | half-life [15]: 10.4 h | half-life [16]: 6.4 h | bioavailability [17]: 35% | bioavailability [18]: 58% | bioavailability [19]: 77% | Cmax [20]: 330 nM | Cmax [21]: 210 nM | Cmax [22]: 580 nM | Cmax [23]: 40 nM | Cmax [24]: 100 nM | Cmax [25]: 400 nM | AUC/dose [26]: 0.64 µM·kg·h/mg | AUC/dose [27]: 0.95 µM·kg·h/mg | AUC/dose [28]: 1.22 µM·kg·h/mg | AUC/dose [29]: 0.17 µM·kg·h/mg | AUC/dose [30]: 0.54 µM·kg·h/mg | AUC/dose [31]: 0.94 µM·kg·h/mg | concentration at 1 h [32]: 1600 nM | concentration at 4 h [33]: 3100 nM | inhibition in vivo at 100 mg/kg [34]: 76% | inhibition in vivo at 100 mg/kg [35]: 90% | inhibition in vivo at 100 mg/kg [36]: 46% | inhibition in vivo at 50 mg/kg [37]: 52% | inhibition in vivo at 50 mg/kg [38]: 71% | inhibition in vivo at 100 mg/kg [39]: 96% | IC50 [40]: 194 nM
